Converted amounts (≈) assume the structure as drawn. Bounds are passed on as bounds.

The values below come from ChEMBL document CHEMBL1145017, “Synthesis and in vivo antitumor activity of poly(l-glutamic acid) conjugates of 20S-camptothecin” (J Med Chem, 2003).

The species entered for data set [1] is Mus musculus. Description: Maximum tolerated dose (MTD) in mice. It is filed as functional.
Data set [2] can be described thus: Aqueous solubility was measured. It is filed as physicochemical. The essentials: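 Conjugate dissolved in aqueous Na₂HPO₄ (0.1 M, pH 7.4) at 37 °C; solubility expressed as mg of conjugate per mL.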
The test system of data set [3] is Mus musculus. Description: Effect on in Vivo Growth of s.c. HT-29 […] in mice measured ad difference of average times for tumors to reach a volume of 500 mm**3 between treatment and control groups at dose of 28 mg/kg. It is filed as functional. The essentials:
(§1)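 Athymic nude mice bearing human HT-29 colon or NCI-H460 lung carcinoma cells were given a single bolus ip injection, dosed as mg CPT equivalent/kg. Endpoint was TGD in days, the difference in mean time to reach 500 mm³ tumor volume between treated and control groups. Student's t-test vs vehicle.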

Data set [4] has as its system Mus musculus. As to the kind of experiment: Effect on in Vivo Growth of s.c. HT-29 […] in mice measured ad difference of average times for tumors to reach a volume of 500 mm**3 between treatment and control groups at dose of 24 mg/kg. It is filed as functional. The method, boiled down:
as §1

Data set [5] has as its system Mus musculus. Description: Maximum tolerated dose (MTD) in mice bearing s.c. B-16 Melanomas. It is filed as functional.
Data set [6] deals with Mus musculus. Description: Effect on in Vivo Growth of s.c. B-16 Melanomas in mice measured ad difference of average times for tumors to reach a volume of 500 mm**3 between treatment and control groups at dose of 75 mg/kg. The class given is functional.
In data set [7] the test system is Mus musculus. As to the kind of experiment: Effect on in Vivo Growth of s.c. HT-29 […] in mice measured ad difference of average times for tumors to reach a volume of 500 mm**3 between treatment and control groups at dose of 20 mg/kg. The class given is functional. The method, boiled down: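 Athymic nude mice bearing human HT-29 colon carcinoma cells got a single bolus ip injection of conjugate, dosed in mg CPT equivalent/kg. Tumor growth delay (days) is the difference in average time for tumors to reach 500 mm³ between treated and control groups. Significance was tested by Student's t-test against vehicle.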

Data set [8] concerns Mus musculus. Description: Effect on in Vivo Growth of s.c. B-16 Melanomas in mice measured ad difference of average times for tumors to reach a volume of 500 mm**3 between treatment and control groups at dose of 48 mg/kg. It is filed as functional.
The test system of data set [9] is Mus musculus. Description: Effect on in Vivo Growth of s.c. B-16 Melanomas in mice measured ad difference of average times for tumors to reach a volume of 500 mm**3 between treatment and control groups at dose of 60 mg/kg. The class given is functional.
Data set [10] has as its system Mus musculus. Description: Effect on in Vivo Growth of s.c. B-16 Melanomas in mice measured ad difference of average times for tumors to reach a volume of 500 mm**3 between treatment and control groups at dose of 35 mg/kg. It is filed as functional.
Data set [11] deals with Mus musculus. As to the kind of experiment: Effect on in Vivo Growth of s.c. B-16 Melanomas in mice measured ad difference of average times for tumors to reach a volume of 500 mm**3 between treatment and control groups at dose of 41 mg/kg. The class given is functional.

As to `CC[C@@]1(OC(=O)CNC(=O)CNC(=O)CC[C@H](N)C(=O)O)C(=O)OCc2c1cc1n(c2=O)Cc2cc3ccccc3nc2-1`, the MTD entry in the data set filed under Mus musculus [1] is listed as “>=28 (mg of CPT) kg-1”. This molecule showed a solubility in [2] of 34 mg/mL (≈ 57.5 mM). In the data set with Mus musculus [3], this molecule came in with a TGD of 4 days.
For `CC[C@@]1(OC(=O)CNC(=O)CNC(=O)CNC(=O)CC[C@H](N)C(=O)O)C(=O)OCc2c1cc1n(c2=O)Cc2cc3ccccc3nc2-1`, in the data set filed under Mus musculus [1], the MTD is reported as <34 (mg of CPT) kg-1. In addition, in data set [2], the solubility worked out at 33 mg/mL (≈ 50.9 mM). In addition, in the data set with Mus musculus [4], the TGD stood at 7 days.
As for `CC[C@@]1(OC(=O)COC(=O)CC[C@H](N)C(=O)O)C(=O)OCc2c1cc1n(c2=O)Cc2cc3ccccc3nc2-1`, the MTD result with Mus musculus [5] is recorded as “>=75 (mg of CPT) kg-1”. In addition, the TGD with Mus musculus [6] is 4 days.
As to `CC[C@@]1(O)C(=O)OCc2c1cc1n(c2=O)Cc2cc3ccccc3nc2-1` [CAMPTOTHECIN], the MTD in the data set listed under Mus musculus [1] is ~20 (mg of CPT) kg-1. Also, in the data set with Mus musculus [7], the TGD worked out at 17 days.
For `CC[C@@]1(OC(=O)CC[C@H](N)C(=O)O)C(=O)OCc2c1cc1n(c2=O)Cc2cc3ccccc3nc2-1`, in the data set with Mus musculus [5], the MTD entry is reported as “>=48 (mg of CPT) kg-1”. Besides, the TGD in the data set with Mus musculus [8] stood at 4 days.
As to `CC[C@@]1(OC(=O)CCCNC(=O)CC[C@H](N)C(=O)O)C(=O)OCc2c1cc1n(c2=O)Cc2cc3ccccc3nc2-1`, the MTD result in the data set with Mus musculus [5] is on record as “>=60 (mg of CPT) kg-1”. In the data set on Mus musculus [9], this molecule yielded a TGD of 1 days.
Consider `CC[C@@]1(OC(=O)CNC(=O)CC[C@H](N)C(=O)O)C(=O)OCc2c1cc1n(c2=O)Cc2cc3ccccc3nc2-1`, for which the MTD in the data set with Mus musculus [5] was ~40 (mg of CPT) kg-1. In the data set on Mus musculus [10], the TGD came to 2 days.
For the molecule `CC[C@@]1(OC(=O)CCC(NC(=O)CC[C@H](N)C(=O)O)C(=O)O)C(=O)OCc2c1cc1n(c2=O)Cc2cc3ccccc3nc2-1` (stereo not given in full), in the data set on Mus musculus [5], the MTD result is “>=41 (mg of CPT) kg-1”. In the data set on Mus musculus [11], this molecule gave a TGD of 1 days.
Regarding `CC[C@@]1(OC(=O)CCCOC(=O)CC[C@H](N)C(=O)O)C(=O)OCc2c1cc1n(c2=O)Cc2cc3ccccc3nc2-1`, in the data set on Mus musculus [5], the MTD is given as ~35 (mg of CPT) kg-1. In addition, the TGD in the data set on Mus musculus [10] turned out to be 3 days.
